Assay results of several laboratories.
Each line is one published result; the experiments were not run side by side.
SIRT6: NAD-dependent protein deacylase sirtuin-6 (SIRT6, Homo sapiens, UniProt Q8N6T7)
VRK1: Serine/threonine-protein kinase VRK1 (VRK1, Homo sapiens, UniProt Q99986)
BRD7: Bromodomain-containing protein 7 (BRD7, Homo sapiens, UniProt Q9NPI1)
PBK: Lymphokine-activated killer T-cell-originated protein kinase (PBK, Homo sapiens, UniProt Q96KB5)

Nc1nonc1-n1cc(C(=O)N/N=C/c2ccc(C(F)(F)F)cc2[N+](=O)[O-])nn1 has a remaining activity of 24.9% (SIRT6; enzyme activity, inhibitor, fluorescence; 100 µM).
The ΔTm of CCC1(CC)NC(=O)c2c(c3ccc(Cl)c(Cl)c3n2C)C1C#N (stereo not drawn) is reported as 0 °C (VRK1; thermal stability, DSF; 10 µM).
With C[S+]([O-])c1ccc(-c2nc(-c3ccncc3)c(-c3ccc(F)cc3)[nH]2)cc1 (stereo not drawn) the ΔTm was 0.34 °C (BRD7; thermal stability, DSF; 10 µM).
Nc1nonc1-n1cc(C(=O)N/N=C/c2cccnc2)nn1 has a remaining activity of 26% (SIRT6; enzyme activity, inhibitor, fluorescence; 100 µM).
The remaining signal of Cc1ccc(C(=O)Nc2ccc(CN3CCN(C)CC3)c(C(F)(F)F)c2)cc1C#Cc1cnc2cccnn12 is reported as 50% (Serine/threonine-protein kinase TNNI3K (TNNI3K, Homo sapiens, UniProt Q59H18); cell-free assay; 23.5 nM).
For Oc1ccc(-c2nc(-c3ccncc3)c(-c3ccc(F)cc3)[nH]2)cc1, the ΔTm was 1.3 °C (BRD7; thermal stability, DSF; 10 µM).
For Cc1cc2c(cc1N1C(=O)c3cccc4c(Cl)ccc(c34)C1=O)n(C)c(=O)n2C, the ΔTm was 2.3 °C (BRD7; thermal stability, DSF; 10 µM).
Nc1ncnc2occ(-c3ccc(NC(=O)Nc4cc(C(F)(F)F)ccc4F)cc3)c12 gave a remaining signal of 1.1% (ALK tyrosine kinase receptor (ALK, Homo sapiens, UniProt Q9UM73, C1156Y); cell-free assay; 20 µM).
Cn1c2c(Cl)c(Cl)ccc2c2cn[nH]c(=O)c21 gave a ΔTm of -0.3 °C (PBK; thermal stability, DSF; 10 µM).
For Nc1nonc1-n1cc(C(=O)N/N=C/c2ccc([N+](=O)[O-])cc2)nn1, the remaining activity was 24.8% (SIRT6; enzyme activity, inhibitor, fluorescence; 100 µM).
The ΔTm of CC1(C)NC(=O)c2[nH]c3c(Cl)c(Cl)ccc3c2C1C#N (stereo not drawn) is reported as 0.2 °C (VRK1; thermal stability, DSF; 10 µM).
For NS(=O)(=O)c1ccc(Nc2nc(-c3ccc(F)cc3)c3ccccc3n2)cc1, the remaining binding was 76% (BRD7; binding, competition with immobilised ligand; 1 µM).
For CC(N)c1ccc(C(=O)NOCc2ccc(C(F)(F)F)cc2)cc1 (stereo not drawn), the inhibition was 89.2% (SIRT6; enzyme activity, inhibitor, fluorescence; 100 µM).
The remaining activity of Nc1nonc1-n1cc(C(=O)N/N=C/c2cccc(O)c2O)nn1 is reported as 27.2% (SIRT6; enzyme activity, inhibitor, fluorescence; 100 µM).
The inhibition of COc1ccc(Sc2ccc(CONC(=O)c3ccc(C(N)=O)cc3)cc2C(F)(F)F)cc1 is reported as 97.4% (SIRT6; enzyme activity, inhibitor, fluorescence; 100 µM).
Nc1nonc1-n1cc(C(=O)N/N=C/c2ccc(O)cc2)nn1 has a remaining activity of 34.5% (SIRT6; enzyme activity, inhibitor, fluorescence; 100 µM).
With Cn1c2c(Cl)c(Cl)ccc2c2cc(N)[nH]c(=O)c21 the ΔTm was 1.3 °C (VRK1; thermal stability, DSF; 10 µM).
The inhibition of NC(=O)c1ccc(C(=O)NOCc2cccc(F)c2)cc1 is reported as 74.1% (SIRT6; enzyme activity, inhibitor, fluorescence; 100 µM).
With CCCOc1ccc(OC)c(F)c1C(=O)c1ccc(C(=O)N[C@@H]2CNC[C@H]2NC(=O)c2ccc3[nH]ncc3c2)cc1 the remaining activity was 47% (Angiopoietin-1 receptor (TEK, Homo sapiens, UniProt Q02763, Y897S); enzyme activity, inhibitor; 10 µM).
The inhibition of NC(=O)c1ccc(C(=O)NOCc2ccc(Sc3ccc(F)cc3)c(C(F)(F)F)c2)cc1 is reported as 90.2% (SIRT6; enzyme activity, inhibitor, fluorescence; 100 µM).
CCN1CCC2(CC1)NC(=O)c1c(c3ccc(Cl)c(Cl)c3n1C)C2C#N (racemic) has a ΔTm of -0.4 °C (VRK1; thermal stability, DSF; 10 µM).
The inhibition of NC(=O)c1ccc(C(=O)NOCc2ccc(C(F)(F)F)c(Cl)c2)cc1 is reported as 90.4% (SIRT6; enzyme activity, inhibitor, fluorescence; 100 µM).
With CC(C)(O)c1cn(-c2ccc(-c3cccc(S(C)(=O)=O)c3)cc2)c(C(C)(C)c2ccccc2Cl)n1 the Emax was 72% (Oxysterols receptor LXR-beta (NR1H2, Homo sapiens, UniProt P55055); reporter gene, agonist; CV-1).
The inhibition of NC(=O)c1ccc(C(=O)NOCc2cc(Cl)cc(Cl)c2)cc1 is reported as 88.2% (SIRT6; enzyme activity, inhibitor, fluorescence; 100 µM).
O=C(Nc1ccc(S(=O)(=O)N2CCC(Cl)CC2)cc1)c1ccc([N+](=O)[O-])o1 has an inhibition of 6% (Voltage-dependent L-type calcium channel subunit alpha-1C (Cacna1c, Rattus norvegicus, UniProt P22002); cell-free assay; 10 µM).
For Nc1nonc1-n1cc(C(=O)N/N=C/c2ccc(C(F)(F)F)cc2C(F)(F)F)nn1, the remaining activity was 32.5% (SIRT6; enzyme activity, inhibitor, fluorescence; 100 µM).
With CN1CCC2(CC1)NC(=O)c1c(c3ccc(Cl)c(Cl)c3n1C)C2C#N (racemic) the ΔTm was -0.2 °C (PBK; thermal stability, DSF; 10 µM).
NC(=O)c1ccc(C(=O)NOCc2ccc(Cl)cc2)cc1 gave an inhibition of 79.5% (SIRT6; enzyme activity, inhibitor, fluorescence; 100 µM).
CC/C(=N\NC(=O)NCc1cccc(O)c1)c1ccc(O)c(C)c1O gave an inhibition of 0.4% (ALK tyrosine kinase receptor (ALK, Homo sapiens, UniProt Q9UM73, G1269A); enzyme activity, inhibitor; 0.1 µM).
With Cn1c2c(c3ccc(Cl)c(Cl)c31)C(C#N)C1(CCCC1)NC2=O (stereo not drawn) the ΔTm was 0 °C (PBK; thermal stability, DSF; 10 µM).
The inhibition of NC(=O)c1ccc(C(=O)NOCc2ccc(Sc3ccc(N)cc3)c(C(F)(F)F)c2)cc1 is reported as 97.3% (SIRT6; enzyme activity, inhibitor, fluorescence; 100 µM).
For Nc1nonc1-n1cc(C(=O)N/N=C/c2ccccc2)nn1, the remaining activity was 38.9% (SIRT6; enzyme activity, inhibitor, fluorescence; 100 µM).
The ΔTm of Cn1c2c(c3ccc(Cl)c(Cl)c31)C(C#N)C(C)(C)NC2=O (stereo not drawn) is reported as -0.6 °C (PBK; thermal stability, DSF; 10 µM).
